Data set [1] deals with T1, Endothelin receptor type B (Mus musculus, UniProt P48302).
T1 sequence (P48302 whole entry): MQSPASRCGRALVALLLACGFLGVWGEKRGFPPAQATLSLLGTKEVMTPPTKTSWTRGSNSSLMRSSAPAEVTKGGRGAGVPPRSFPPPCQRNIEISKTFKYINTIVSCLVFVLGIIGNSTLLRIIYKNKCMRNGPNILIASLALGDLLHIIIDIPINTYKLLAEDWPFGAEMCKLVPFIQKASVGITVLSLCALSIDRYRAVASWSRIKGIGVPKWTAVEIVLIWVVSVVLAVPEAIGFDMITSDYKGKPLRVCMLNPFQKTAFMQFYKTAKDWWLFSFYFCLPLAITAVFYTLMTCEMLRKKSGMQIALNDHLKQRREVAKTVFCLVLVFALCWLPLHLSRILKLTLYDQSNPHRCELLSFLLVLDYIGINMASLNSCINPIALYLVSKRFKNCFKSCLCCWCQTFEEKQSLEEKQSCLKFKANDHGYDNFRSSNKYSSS
The data set can be described thus: Displacement of [125I]ET1 from endothelin B receptor in DBA mouse microsomes. Set-up: species or system Microsome. Summed up:
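Ventricular microsomes from DBA mice were prepared by homogenization and differential centrifugation in EDTA/HEPES/benzamidine buffers (pH 7.4). 10 µg membranes were incubated with 40 pM [125I]ET-1 and competitor (10 pM–100 µM) in Tris-HCl/154 mM NaCl/ascorbic acid (pH 7.4) at 37 °C for 4 h. Samples were filtered on GF/B and gamma counted. A two-site nonlinear fit gave the low-affinity IC50, which was converted to Ki by Cheng–Prusoff (KD 208 pM).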
Background: Loss of bound radioactivity is the signal in a displacement assay; it reports binding, not function.

Data set [2] in a line: Biodistribution in C57BL/6 mouse duodenal content assessed as drug uptake index at 0.3 to 1 mmol/kg, iv after 30 mins. Type of data set: ADME, organism-based. Conditions: in vivo, 0.5 h, in the assay text read “0.3 to 1 nmol/kg” for “0.3 to 1 mmol/kg”. Summed up:
(§1)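 Adult C57BL/6 mice (male and female, 25–30 g), tail-vein cannulated under isoflurane/N2O/O2, allowed ~1 h recovery, conscious under light restraint. [18F]tracer 0.2–2.0 MBq (0.3–1.0 nmol/kg) given as iv bolus. Killed by iv pentobarbitone 200 mg/kg at 30 min. Duodenal contents were moved directly into weighed vials, and duodenal wall was blotted. Gamma counting. Uptake index = (cpm/g tissue)/(cpm injected/g body weight).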

The nature of data set [3]: Biodistribution in C57BL/6 mouse duodenal wall content assessed as drug uptake index at 0.3 to 1 mmol/kg, iv after 30 mins. As to conditions: in vivo, 0.5 h, in the assay text read “0.3 to 1 nmol/kg” for “0.3 to 1 mmol/kg”. The data set is classed as ADME, organism-based. The procedure, abridged: as §1
Data set [4] concerns Plasma. Briefly: Protein binding in Wistar rat plasma at 19 MBq. The data set is classed as ADME, cell-free. The procedure, abridged:
(§2)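 Plasma from one anesthetized male Wistar rat (350 g), taken by cardiac puncture and stored at −20 °C overnight. 0.5 ml samples were incubated with 19 MBq [18F]tracer at 37 °C for 1, 2.5, 20 and 60 min. Protein was precipitated with ice-cold acetonitrile and centrifuged. Pellet and supernatant radioactivity were measured for protein binding. Supernatant was analyzed by gradient radio-RP-HPLC (C18, water/acetonitrile with 0.1% TFA).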

Data set [5] relates to Plasma. The data set can be described thus: Stability in Wistar rat plasma assessed as compound remaining at 19 MBq. Type of data set: ADME, cell-free. The procedure, abridged:
as §2

The test system of data set [6] is Rattus norvegicus. Briefly: Stability in Wistar rat assessed as compound remaining at 40 MBq, iv after 2.5 mins. The data set is classed as ADME, organism-based. Conditions: in vivo. Summed up: (§3)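 Single rat given 40 MBq [18F]tracer as an iv tail-vein bolus. Blood (600–800 µl) was drawn from a tail-artery catheter at 2.5, 10, 20 and 60 min and centrifuged to plasma. Proteins were precipitated with ice-cold acetonitrile. Supernatant was spiked with 10 µg unlabeled reference and analyzed by radio-RP-HPLC.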

Data set [7] deals with Rattus norvegicus. The data set can be described thus: Stability in Wistar rat assessed as compound remaining at 40 MBq, iv after 10 mins. Type of data set: ADME, organism-based. As to conditions: in vivo. The procedure, abridged: as §3
In data set [8] the test system is Plasma. Briefly: Stability in C57BL/6 mouse plasma assessed as compound remaining after 5 mins. The data set is classed as ADME, cell-free. The procedure, abridged: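 C57BL/6 mice (adult, both sexes) were prepared as for biodistribution and given [18F]tracer as a 100 µl tail-vein bolus. Killed by iv pentobarbitone at 5 or 20 min. Cardiac blood was centrifuged, and plasma from two mice was pooled. After acetonitrile protein precipitation, supernatant was spiked with 10 µg unlabeled reference and analyzed by radio-RP-HPLC.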

Data set [9] is described as follows: Drug level in C57BL/6 mouse bile at 6.6 MBq, iv after 3 to 4 mins. Type of data set: ADME, organism-based. As to conditions: in vivo. Summed up: (§4)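 Female C57BL/6 mice (22–23 g) under isoflurane 2% anesthesia with tail-vein catheters were imaged two at a time in a quadHIDAC small-animal PET scanner. [18F]tracer (6.6 MBq in 100 µl, saline flush) was injected 30 s after acquisition start. List-mode data were collected for 2 h and reconstructed iteratively. Radioactivity (cps/ml) was read from ROIs over organs in five coronal planes.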

The nature of data set [10]: Drug level in C57BL/6 mouse urine at 6.6 MBq, iv after 5 to 60 mins. The data set is classed as ADME, organism-based. As to conditions: in vivo. Summed up:
as §4

Data set [11] deals with Plasma. The data set can be described thus: Stability in plasma assessed as compound remaining after 20 mins.

A word on the Ki: it is the equilibrium dissociation constant of an inhibitor or competing ligand from its target. Higher therefore signals a looser hold on the target. In the case of `COc1cc(CC2=C(c3ccc4c(c3)OCO4)C(=O)OC2(O)c2ccc(OCCBr)cc2)cc(OC)c1OC` (stereo unspecified), in data set [1], the affinity corresponds to a Ki of 72 nM.

`COc1ccc(C2(O)OC(=O)C(c3ccc4c(c3)OCO4)=C2Cc2cc(OC)c(OC)c(OCCBr)c2)cc1` (stereo unspecified): in [1], the inhibition constant (Ki) amounted to 170 nM.

As for `COc1ccc(C2(O)OC(=O)C(c3ccc4c(c3)OCO4)=C2Cc2cc(OC)c(OC)c(OCCOS(=O)(=O)c3ccc(C)cc3)c2)cc1` (stereo unspecified), the inhibition constant Ki in data set [1] is 1.26 nM. This Ki is about 130-fold lower than that of the molecule before.

Turning to `COc1ccc(C2(O)OC(=O)C(c3ccc4c(c3)OCO4)=C2Cc2cc(OC)c(OC)c(OCC[18F])c2)cc1` (stereo unspecified), the Drug uptake in data set [2] was found to be 33; in data set [3], 9; in data set [9], 6000 cps/ml; in [10], 200 cps/ml. Besides, the PPB in the data set on Plasma [4] was 4.6%. The Stability entry in the data set with Plasma [5], with Rattus norvegicus [6], in the data set on Rattus norvegicus [7], with Plasma [8] and with Plasma [11] was “Stable” throughout.

Turning to `COc1cc(CC2=C(c3ccc4c(c3)OCO4)C(=O)OC2(O)c2ccc(OCCOS(=O)(=O)c3ccc(C)cc3)cc2)cc(OC)c1OC` (stereo unspecified), in [1], the Ki amounted to 96 nM.

Molecule `COc1cc(CC2=C(c3ccc4c(c3)OCO4)C(=O)OC2(O)c2ccc(OCCF)cc2)cc(OC)c1OC` (stereo unspecified) showed a Ki in data set [1] of 98 nM.

For `COc1ccc(C2(O)OC(=O)C(c3ccc4c(c3)OCO4)=C2Cc2cc(OC)c(OC)c(OCCF)c2)cc1` (stereo unspecified), in data set [1], the affinity, expressed as Ki, was 240 nM. This Ki is about 2.4-fold higher than that of the molecule before.
